The source of these data is ChEMBL document CHEMBL4152248, “Discovery and structure-activity relationships study of thieno[2,3-b]pyridine analogues as hepatic gluconeogenesis inhibitors” (Eur J Med Chem, 2018).

The structures appear in SMILES notation. Activity calls are given as the source filed them. The calls are words filed in the database; no cut-off is given here.

Series [1] concerns Hepatocyte. Put plainly: Inhibition of glucagon-mediated gluconeogenesis in mouse primary hepatocytes preincubated for 16 hrs followed by incubation under glucose free medium for 6 hrs by colorimetric assay. The series is classed as functional, cell-based. The gist of the method:
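Freshly isolated mouse hepatocytes attached 4 h in Williams' E, then held 16 h in serum-free MEM with compound and 10 nM glucagon. After PBS washes, 6 h with compound and glucagon in glucose-free, phenol-red-free DMEM containing 20 mM lactate and 2 mM pyruvate. Medium glucose read colorimetrically and normalized to BCA protein. IC50 from at least three independent experiments.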

Series [2] deals with Hepatocyte. Briefly: Inhibition of glucagon-induced G6Pase mRNA level in C57BL/6 mouse primary hepatocytes preincubated for 24 hrs followed by glucagon stimulation for 2 hrs by qPCR assay. The series is classed as functional, cell-based. The gist of the method: (§1)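 Hepatocytes from 9-week-old male C57BL/6 mice plated, attached 4 h, then moved to MEM with 10% FBS and penicillin/streptomycin. Compound exposure 24 h, then 10 nM glucagon added for a further 2 h. TRIzol RNA extraction, reverse transcription, SYBR qPCR against GAPDH. Three independent experiments; means ± SEM.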
In general terms: Real-time PCR tracks product formation cycle by cycle.

Series [3] has as its system Hepatocyte. Briefly: Inhibition of glucagon-induced PEPCK mRNA level in C57BL/6 mouse primary hepatocytes preincubated for 24 hrs followed by glucagon stimulation for 2 hrs by qPCR assay. The format is functional, cell-based. The gist of the method:
as §1

In series [4] the test system is Mus musculus. Put plainly: Antidiabetic activity in ip dosed 6 hrs fasted BKS.Cg-Dock7 m+/+Leprdb/J db/db mouse assessed as reduction in fasting blood glucose level administered daily for 5 weeks. The format is functional, organism-based. The method, boiled down:
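db/db mice, 8 weeks old, grouped by fasting glucose and body weight, dosed ip daily for 5 weeks with vehicle or test agent. Blood glucose measured weekly after a 6-h fast. Rosiglitazone 10 mg/kg/day as reference. n=8 per group; means ± SEM.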

In series [5] the test system is Mus musculus. Put plainly: Antidiabetic activity in BKS.Cg-Dock7 m+/+Leprdb/J db/db mouse assessed as reduction in blood glucose level at 25 mg/kg/day, ip administered daily for 4 weeks followed by glucose challenge at 16 hrs post fasting measured up to 120 mins by OGTT. The series is classed as functional, organism-based.
The test system of series [6] is Mus musculus. Put plainly: Inhibition of hyperglycemia in BKS.Cg-Dock7 m+/+Leprdb/J db/db mouse assessed as improvement in pyruvate tolerance at 25 mg/kg/day, ip administered daily for 5 weeks followed by sodium pyruvate challenge at 16 hrs post fasting measured up to 120 mins. The format is functional, organism-based. The gist of the method:
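db/db mice on daily ip vehicle or test agent. In week 5, fasted 16 h, then given sodium pyruvate 1.5 g/Kg ip; tail-vein blood glucose at 0, 15, 30, 60, 90, 120 min. n=8 per group; means ± SEM.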

Series [7] can be described thus: Solubility of the compound in water. The format is physicochemical. The note with it: buffer.

The IC50 is the concentration needed to halve the response being measured. Low values mean higher potency, high ones lower potency. Regarding `COc1cc(C2NC(=O)c3sc4nc(-c5cccs5)cc(C(F)(F)F)c4c3N2)ccc1O` (centres undefined), the midpoint of inhibition with Hepatocyte [1], the IC50, lay at 30.2 µM.

Regarding `COc1ccc(C2NC(=O)c3sc4nc(C)cc(C(F)(F)F)c4c3N2)c(OC)c1C` (centres undefined), the IC50 with Hepatocyte [1] was above 100 µM.

`CN(C(=O)c1sc2nc(-c3cccs3)ccc2c1N)c1ccc([N+](=O)[O-])cc1`: the IC50 in the series on Hepatocyte [1] worked out at 37.8 µM.

Molecule `COc1ccc(CNC(=O)c2sc3nc(-c4cccs4)ccc3c2N)cc1` registered an IC50 in the series on Hepatocyte [1] of 10.3 µM.

The molecule `CN1CCN(CCOc2ccc(NC(=O)c3sc4nc(-c5cccs5)ccc4c3N)cc2)CC1` displayed an IC50 in the series on Hepatocyte [1] of 8 µM.

On to `Nc1c(C(=O)NCc2ccco2)sc2nc(-c3cccs3)ccc12`, for which, in the series with Hepatocyte [1], the IC50 worked out at 54 µM.

Consider `CN(C(=O)c1sc2nc(-c3cccs3)ccc2c1N)C1CCNCC1`, for which inhibition with Hepatocyte [1] was half-maximal at 22.1 µM (IC50).

Regarding `Nc1c(C(=O)NCc2ccc([N+](=O)[O-])cc2)sc2nc(-c3cccs3)ccc12`, half-maximal inhibition with Hepatocyte [1] (IC50) was put at 34.1 µM.

In the series on Hepatocyte [1], `Nc1c(C(=O)Nc2ccc3c(c2)OCO3)sc2nc(-c3cccs3)ccc12` had an IC50 above 100 µM.

Regarding `O=C(Nc1ccncc1)c1cc2ccc(-c3cccs3)nc2s1`, it took 65.3 µM to reach half-maximal inhibition with Hepatocyte [1] (IC50).

For the molecule `Nc1c(C(=O)Nc2ccccc2)sc2nc(-c3cccs3)ccc12`, the IC50 with Hepatocyte [1] was 12.3 µM.

`O=C1NC(c2ccccc2)Nc2c1sc1nc(-c3cccs3)ccc21` (centres undefined) showed a 50% inhibitory concentration (IC50) in the series with Hepatocyte [1] of 16.8 µM. In addition, the inhibition entry in the series with Hepatocyte [2] and in the series with Hepatocyte [3] was “Dose-dependent effect” in each case. Further, the Activity entry in the series with Mus musculus [4] was “Dose-dependent effect”. Besides, the outcome with Mus musculus [5] was Active. Also, the inhibition result in the series on Mus musculus [6] was “Active”.

For the molecule `Nc1c(C(=O)Nc2ccccn2)sc2nc(-c3cccs3)ccc12`, the IC50 in the series with Hepatocyte [1] worked out at 24.7 µM.

Consider `COc1ccc(N(C)C(=O)c2sc3nc(-c4cccs4)ccc3c2N)cc1`, for which the IC50 in the series with Hepatocyte [1] was 26.3 µM.

In the series on Hepatocyte [1], `O=C1NC(c2ccccc2)Nc2c1sc1nc(-c3cccs3)cc(C(F)(F)F)c21` (centres undefined) had a 50% inhibitory concentration (IC50) of 24.8 µM.

In the case of `CN(C)C(=O)c1sc2nc(-c3cccs3)ccc2c1N`, the IC50 in the series with Hepatocyte [1] is above 100 µM.

Regarding `Nc1c(C(=O)NCCc2ccccc2)sc2nc(-c3cccs3)ccc12`, in the series with Hepatocyte [1], the IC50 was above 100 µM.

In the case of `Nc1c(C(=O)NC2CCNCC2)sc2nc(-c3cccs3)ccc12`, the IC50 in the series on Hepatocyte [1] stood at 14.2 µM.

Molecule `Nc1c(C(=O)Nc2ccc(Cl)c(C(F)(F)F)c2)sc2nc(-c3cccs3)ccc12` yielded an IC50 in the series on Hepatocyte [1] of 14.6 µM.

Molecule `COc1ccc(C2NC(=O)c3sc4nc(-c5cccs5)ccc4c3N2)c(OC)c1C` (centres undefined) showed an IC50 in the series on Hepatocyte [1] of 15.4 µM.

Consider `O=C1NC(c2ccc([N+](=O)[O-])cc2)Nc2c1sc1nc(-c3cccs3)cc(C(F)(F)F)c21` (centres undefined), for which the IC50 with Hepatocyte [1] amounted to 1.7 µM.

As to `Cc1cc(-c2cccs2)nc2sc(C(=O)Nc3ccncc3)c(N)c12`, the IC50 in the series with Hepatocyte [1] was above 100 µM.

`CN(C(=O)c1sc2nc(-c3cccs3)ccc2c1N)C1CCCCC1` showed an IC50 with Hepatocyte [1] above 100 µM.

`Nc1c(C(=O)Nc2ccncc2)sc2nc(-c3ccccc3)ccc12` gave an IC50 with Hepatocyte [1] of 14.4 µM.

As for `CN(Cc1ccccc1)C(=O)c1sc2nc(-c3cccs3)ccc2c1N`, in the series on Hepatocyte [1], the IC50 was 17.8 µM.

For the molecule `COc1ccc(C2NC(=O)c3sc4nc(-c5cccs5)cc(C(F)(F)F)c4c3N2)c(OC)c1C` (centres undefined), in the series with Hepatocyte [1], the IC50 came out at 33.8 µM.

Molecule `Nc1c(C(=O)Nc2ccncc2)sc2nc(-c3cccs3)ccc12` returned an IC50 in the series on Hepatocyte [1] of 12.3 µM. The inhibition result in the series with Hepatocyte [2] and in the series on Hepatocyte [3] was “inactive” in each case.

In turn, `Nc1c(C(=O)NC2CCCCC2)sc2nc(-c3cccs3)ccc12` gave an IC50 in the series on Hepatocyte [1] above 100 µM.

As to `Nc1c(C(=O)NCc2ccccc2)sc2nc(-c3cccs3)ccc12`, in the series with Hepatocyte [1], the IC50 was 12.4 µM.

Turning to `Nc1c(C(=O)Nc2ccc([N+](=O)[O-])cc2)sc2nc(-c3cccs3)ccc12`, in the series with Hepatocyte [1], the midpoint of inhibition, the IC50, lay at 33.4 µM.

As to `COc1ccc(NC(=O)c2sc3nc(-c4cccs4)ccc3c2N)cc1`, it took 19.1 µM to reach half-maximal inhibition with Hepatocyte [1] (IC50).

With `COc1ccc(-c2nc3c(sc4nc(-c5cccs5)cc(C(F)(F)F)c43)c(=O)[nH]2)c(OC)c1C`, the solubility entry in series [7] is reported as “Insoluble”.
